Assay results published in ChEMBL document CHEMBL3826936, “Alkyne-substituted diminazene as G-quadruplex binders with anticancer activities” (Eur J Med Chem, 2016).
Calls of active or inactive are those of the source. No cut-off for these calls is given here.

System: not listed separately
Test: Binding affinity to 5'-FAM/3'-TAMRA labeled c-MYC 22-mer G-quadruplex DNA (unknown origin) at 4 uM in presence of 26-mer duplex DNA by TR-FRET assay
Settings: not given

| Activity | SMILES |
| --- | --- |
| inactive | COc1ccc(C#Cc2cccc(N/N=N/c3ccc(C(=N)N)cc3)c2)cc1 |
| inactive | N=C(N)c1ccc(/N=N/Nc2ccccc2C#Cc2ccccc2)cc1 |
| inactive | N=C(N)c1ccc(/N=N/Nc2cccc(C#Cc3ccccc3)c2)cc1 |
| inactive | N=C(N)c1ccc(/N=N/Nc2ccncc2)cc1 |

System: not listed separately
Test: Binding affinity to 5'-FAM/3'-TAMRA labeled c-MYC 22-mer G-quadruplex DNA (unknown origin) assessed as change in melting temperature at 4 uM after 12 hrs by TR-FRET assay
Settings: not given
Procedure, shortened: (§1)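 Dual-labeled FAM/TAMRA oligos diluted to 800 nM in 60 mM potassium cacodylate (pH 7.2), annealed 10 min at 85 °C and cooled to room temperature. Mixed 1:1 with ligand at […] in the same buffer. Equilibrated at least 12 h at 4 °C. ΔT1/2 taken as melting temperature with minus without ligand, in triplicate, averaged.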

| ΔTm [°C] | SMILES |
| --- | --- |
| 7.3 | COc1ccc(C#Cc2cccc(N/N=N/c3ccc(C(=N)N)cc3)c2)cc1 |
| 6.4 | N=C(N)c1ccc(/N=N/Nc2ccccc2C#Cc2ccccc2)cc1 |
| 7.1 | N=C(N)c1ccc(/N=N/Nc2cccc(C#Cc3ccccc3)c2)cc1 |
| 6.1 | N=C(N)c1ccc(/N=N/Nc2ccncc2)cc1 |

System: not listed separately
Test: Binding affinity to 5'-FAM/3'-TAMRA labeled F21T 21-mer G-quadruplex DNA (unknown origin) assessed as change in melting temperature at 4 uM after 12 hrs by TR-FRET assay
Settings: not given
Procedure, shortened: as §1

| ΔTm [°C] | SMILES |
| --- | --- |
| < 5 | COc1ccc(C#Cc2cccc(N/N=N/c3ccc(C(=N)N)cc3)c2)cc1 |
| < 5 | N=C(N)c1ccc(/N=N/Nc2ccccc2C#Cc2ccccc2)cc1 |
| < 5 | N=C(N)c1ccc(/N=N/Nc2cccc(C#Cc3ccccc3)c2)cc1 |
| < 5 | N=C(N)c1ccc(/N=N/Nc2ccncc2)cc1 |

System: not listed separately
Test: Binding affinity to 5'-FAM/3'-TAMRA labeled c-kit2 26-mer G-quadruplex DNA (unknown origin) assessed as change in melting temperature at 4 uM after 12 hrs by TR-FRET assay
Settings: not given
Procedure, shortened: as §1

| ΔTm [°C] | SMILES |
| --- | --- |
| 5.48 | COc1ccc(C#Cc2cccc(N/N=N/c3ccc(C(=N)N)cc3)c2)cc1 |
| 5.12 | N=C(N)c1ccc(/N=N/Nc2ccccc2C#Cc2ccccc2)cc1 |
| 6.4 | N=C(N)c1ccc(/N=N/Nc2cccc(C#Cc3ccccc3)c2)cc1 |
| 6.58 | N=C(N)c1ccc(/N=N/Nc2ccncc2)cc1 |

System: not listed separately
Test: Binding affinity to 5'-FAM/3'-TAMRA labeled k-RAS21R 21-mer G-quadruplex DNA (unknown origin) assessed as change in melting temperature at 4 uM after 12 hrs by TR-FRET assay
Settings: not given
Procedure, shortened: as §1

| ΔTm [°C] | SMILES |
| --- | --- |
| 2.6 | COc1ccc(C#Cc2cccc(N/N=N/c3ccc(C(=N)N)cc3)c2)cc1 |
| 1.8 | N=C(N)c1ccc(/N=N/Nc2ccccc2C#Cc2ccccc2)cc1 |
| 3.7 | N=C(N)c1ccc(/N=N/Nc2cccc(C#Cc3ccccc3)c2)cc1 |
| 4.3 | N=C(N)c1ccc(/N=N/Nc2ccncc2)cc1 |

System: not listed separately
Test: Binding affinity to 5'-FAM/3'-TAMRA labeled 26-mer duplex DNA (unknown origin) assessed as change in melting temperature at 4 uM after 12 hrs by TR-FRET assay
Settings: not given

| ΔTm [°C] | SMILES |
| --- | --- |
| < 5 | COc1ccc(C#Cc2cccc(N/N=N/c3ccc(C(=N)N)cc3)c2)cc1 |
| < 5 | N=C(N)c1ccc(/N=N/Nc2ccccc2C#Cc2ccccc2)cc1 |
| < 5 | N=C(N)c1ccc(/N=N/Nc2cccc(C#Cc3ccccc3)c2)cc1 |
| < 5 | N=C(N)c1ccc(/N=N/Nc2ccncc2)cc1 |

System: not listed separately
Test: Antiproliferative activity against human OVCAR3 cells after 72 hrs by WST-1 assay
Format: functional
Settings: OVCAR-3, 72 h
Procedure, shortened: (§2)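 Cells seeded in 96-well plates the afternoon before treatment, at numbers keeping them in log-phase growth; about 18 h later, compounds semi-serially diluted in DMSO then growth medium and added. Incubation 72 h, then WST-1 added and plates read after 4 more hours at 37 °C. GI50 derived from curve fits; viability expressed relative to DMSO control.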

| SMILES | GI50 [µM] |
| --- | --- |
| COc1ccc(C#Cc2cccc(N/N=N/c3ccc(C(=N)N)cc3)c2)cc1 | 5.2 |
| N=C(N)c1ccc(/N=N/Nc2ccccc2C#Cc2ccccc2)cc1 | 8.1 |
| N=C(N)c1ccc(/N=N/Nc2cccc(C#Cc3ccccc3)c2)cc1 | 6.5 |

System: not listed separately
Test: Antiproliferative activity against human PC3 cells after 72 hrs by WST-1 assay
Format: functional
Settings: PC-3, 72 h
Procedure, shortened: as §2

| SMILES | GI50 [µM] |
| --- | --- |
| COc1ccc(C#Cc2cccc(N/N=N/c3ccc(C(=N)N)cc3)c2)cc1 | 5 |
| N=C(N)c1ccc(/N=N/Nc2ccccc2C#Cc2ccccc2)cc1 | 5.3 |
| N=C(N)c1ccc(/N=N/Nc2cccc(C#Cc3ccccc3)c2)cc1 | 5.8 |

System: MDA-MB-231
Test: Antiproliferative activity against human MDA-MB-231 cells after 72 hrs by WST-1 assay
Format: functional
Settings: MDA-MB-231, 72 h
Procedure, shortened: as §2

| GI50 [µM] | SMILES |
| --- | --- |
| 5.5 | COc1ccc(C#Cc2cccc(N/N=N/c3ccc(C(=N)N)cc3)c2)cc1 |
| 5.1 | N=C(N)c1ccc(/N=N/Nc2ccccc2C#Cc2ccccc2)cc1 |
| 9.5 | N=C(N)c1ccc(/N=N/Nc2cccc(C#Cc3ccccc3)c2)cc1 |

System: not listed separately
Test: Antiproliferative activity against human OVCAR3 cells assessed as cell viability at 20 uM after 72 hrs by WST-1 assay relative to control
Format: functional
Settings: OVCAR-3, 72 h, read-out: Activity
Procedure, shortened: as §2

| SMILES | viability at 20 µM [%] |
| --- | --- |
| N=C(N)c1ccc(/N=N/Nc2ccncc2)cc1 | ≥ 75 |

System: not listed separately
Test: Antiproliferative activity against human PC3 cells assessed as cell viability at 20 uM after 72 hrs by WST-1 assay relative to control
Format: functional
Settings: PC-3, 72 h, read-out: Activity
Procedure, shortened: as §2

| SMILES | viability at 20 µM [%] |
| --- | --- |
| N=C(N)c1ccc(/N=N/Nc2ccncc2)cc1 | ≥ 75 |

System: MDA-MB-231
Test: Antiproliferative activity against human MDA-MB-231 cells assessed as cell viability at 20 uM after 72 hrs by WST-1 assay relative to control
Format: functional
Settings: MDA-MB-231, 72 h, read-out: Activity
Procedure, shortened: as §2

| SMILES | viability at 20 µM [%] |
| --- | --- |
| N=C(N)c1ccc(/N=N/Nc2ccncc2)cc1 | ≥ 75 |
